Experimental data: article PMC8995400 (Drug delivery and translational research, 2021)
Each block holds one molecule with its values, some of them ahead of it.

Key:
Hec50co cells [1] = experiment: Cell cycle analysis by flow cytometry; format: cell-based, human
In short: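 Hec50co cells seeded at 5×10^3 cells/well in complete DMEM and held 24 hr at 37°C, 5% CO2. They were then exposed 24 hr to taxane (5 or 10 nM), MEK inhibitor (25 μM) or both. Cells were PBS-washed, trypsinized, fixed in ice-cold 70% ethanol 30 min at 4°C, then taken up in PBS with 1% NP40 and 100 μg/mL RNase at 37°C for 30 min. Flow cytometry gave % cells per phase; mean ± SD, n = 3.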

[2] = rats, 2-compartment open model; cited from earlier work
[3] = Plasma pharmacokinetics after IV injection in mice; format: in vivo, BALB/CJ mice; settings: for C0 / clearance / MRT inf / half-life / Vd: BALB/CJ, mouse, iv, 113 ug; for clearance: Cl; for MRT inf: MRT0-inf; for Vd: Vss
In short: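 Same IV dosing of mice (113 μg, solution or nanoparticle-loaded), sampled 5, 30, 60, 120, 180 and 360 min. Blood was spun at 10,600 xg for 5 min, and plasma was extracted and assayed by C18 HPLC-UV (methanol:water 70:30, 0.1% TFA, 320 nm). Concentration–time data were analysed in PK Solver by non-compartmental, 1- and 2-compartment models. n = 3, mean ± SD.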

Hec50co cells [4] = experiment: Cell viability; format: cell-based, human; settings: PD98059 alone
[5] = in 24 h; cited from earlier work
[6] = Biodistribution of PD98059 in mouse organs after IV injection; format: in vivo, BALB/CJ mice; settings: mice; for AUC0-6: IV
In short: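 BALB/CJ mice (8 weeks, 20–23 g) got 113 μg test compound as solution, or as loaded PAMAM-coated PLGA-PEG nanoparticles (3 mg, equivalent dose), IV retro-orbitally. Organs were taken at 5–360 min, rinsed, bead-homogenised in PBS with 7-hydroxyflavone internal standard, and ethyl acetate-extracted. Levels were measured by C18 HPLC-UV at 320 nm against the area ratio to standard. n = 3, mean ± SD.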

[7] = Non compartment model, IV, mice
[8] = One-compartment model, IV, mice
[9] = Two-compartment model, IV, mice

- C0 ([3]; C0, Non compartment model, mice): 2910 ng/mL
- C0 ([3]; C0, One-compartment model, mice): 2630 ng/mL
- C0 ([3]; C0, Two-compartment model, mice): 3150 ng/mL
- clearance ([3]; Non compartment model, mice): 0.31 mL/min
- clearance ([3]; One-compartment model, mice): 1.25 mL/min
- clearance ([3]; Two-compartment model, mice): 0.29 mL/min
- MRT inf ([3]; Non compartment model, mice): 7.29 h
- MRT inf ([3]; One-compartment model, mice): 0.503 h
- MRT inf ([3]; Two-compartment model, mice): 9.26 h
- half-life ([3]; T1/2(α), Two-compartment model, mice): 0.151 h
- half-life ([3]; T1/2(β), Two-compartment model, mice): 7.13 h
- half-life ([3]; T1/2, Non compartment model, mice): 5.25 h
- half-life ([3]; T1/2, One-compartment model, mice): 0.348 h
- Vd [3, 7]: 0.136 L
- Vd [3, 8]: 0.0379 L
- Vd [3, 9]: 0.163 L
- K ([3]; Non compartment model, IV 113 μg PD98059, mice): 0.0022 min⁻¹
- AUC0-inf [3, 7]: 320.68 μg x min/mL
- AUC0-t [3, 7]: 175.72 μg x min/mL
- AUMC0-inf [3, 7]: 140,206.69 μg x min^2/mL
- V [3, 7]: 141.65 mL
- AUC0-inf [3, 8]: 79.61 μg x min/mL
- AUC0-t [3, 8]: 79.61 μg x min/mL
- AUMC0-inf [3, 8]: 2,402.29 μg x min^2/mL
- K [3, 8]: 0.033 min⁻¹
- V [3, 8]: 37.90 mL
- A [3, 9]: 2.65 µg/mL
- AUC0-inf [3, 9]: 340.78 μg x min/mL
- AUC0-t [3, 9]: 170.01 μg x min/mL
- AUMC0-inf [3, 9]: 189,279.12 μg x min^2/mL
- B [3, 9]: 0.49 µg/mL
- K10 [3, 9]: 0.0092 min⁻¹
- K12 [3, 9]: 0.055 min⁻¹
- K21 [3, 9]: 0.013 min⁻¹
- V [3, 9]: 31.72 mL
- α [3, 9]: 0.076 min⁻¹
- β [3, 9]: 0.0016 min⁻¹
- maximum PD98059 level in the brain ([6]; 5 minutes following IV injection): about 3 μg/g
- AUC0-6 ([6]; Brain): 334.25 μg x min/mL
- AUC0-6 ([6]; Heart): 160.37 μg x min/mL
- AUC0-6 ([6]; Kidney): 301.47 μg x min/mL
- AUC0-6 ([6]; Liver): 125.38 μg x min/mL
- AUC0-6 ([6]; Lung): 459.51 μg x min/mL
- AUC0-6 ([6]; Muscle): 129.86 μg x min/mL
- AUC0-6 ([6]; Pancreas): 177.37 μg x min/mL
- AUC0-6 ([6]; Spleen): 129.72 μg x min/mL
Structure (SMILES): COc1cccc(-c2cc(=O)c3ccccc3o2)c1N [PD98059, 2-(2-Amino-3-methoxyphenyl)-4H-1-benzopyran-4-one]
- cells at the G0/G1 phase (Hec50co cells [1]; 25 μM PD98059, 24 hr): 63.04%
- distribution half-life [2]: less than 10 minutes
- cytotoxicity (Hec50co cells [4]; 5 μM): 3.8%
- cytotoxicity (Hec50co cells [4]; 10 μM): 5.3%
- cytotoxicity (Hec50co cells [4]; 25 μM): 17%
- free PD98059 dissolved [5]: more than 80%

Structure (SMILES): CC(=O)O[C@H]1C(=O)[C@@]2(C)[C@H]([C@H](OC(=O)c3ccccc3)[C@]3(O)C[C@H](OC(=O)[C@H](O)[C@@H](NC(=O)c4ccccc4)c4ccccc4)C(C)=C1C3(C)C)[C@]1(OC(C)=O)CO[C@@H]1C[C@@H]2O [PTX, paclitaxel]
- cells at the G2/M phase (Hec50co cells [1]; 5 nM PTX + 25 μM PD98059, 24 hr): 42.15%
- cells at the G2/M phase (Hec50co cells [1]; 5 nM PTX, 24 hr): 37.2%
- cells at the G2/M phase (Hec50co cells [1]; 10 nM PTX + 25 μM PD98059, 24 hr): 74.99%
- cells at the G2/M phase (Hec50co cells [1]; 10 nM PTX, 24 hr): 45.74%
